Hits are enriched below; roughly 3.1% of the tested compounds scored in any of these assays.
H9c2 TAG inh – triacylglycerol accumulation inhibition | H9c2 cells, Nile Red lipid (TAG) fluorescence; cells loaded with 200 µM oleic acid | inhibition, % at 12.5 µM | 230,000 tested, 0.66% active;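 active means pattern-corrected inhibition of lipid staining of at least 50% with the nuclear-stain viability signal not falling by more than 50%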;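 further: 0% = DMSO wells and 100% = triacsin C control wells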
A1 inh – inhibitors of the anti-apoptotic protein A1, read as caspase activation; MEF A1-2A-BIM cells, Caspase-Glo 3/7 luminescence, 3 h; percent of clofoctol response, vehicle zero; caspase activation, % (concentration not given with the values); 330,000 tested, 0.066% active; AID 2462;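 active means over half of replicate activation scores above 10%, or exactly half above 10 with the replicate mean above 10; inconclusive means replicate mean below 10 yet half the replicates above 10; inactive means over half of replicates below 10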
CSC inhib – blocks cancer stem cells; cancer stem cell-like cells viability, luminescence; inhibition, % at 7.5 µM; 300,000 tested, 1.1% active; AID 2717; in the data active means inhibition above about 75%; inconclusive means no clear call, values can overlap the other calls; tested in HMLE shEcad cells
Calb FLC – C. albicans growth modulation with fluconazole; AID 1979; 300,000 tested, 0.57% active; growth inhibition, % (no concentration beside the values); C. albicans CaCi-2 + fluconazole, Alamar Blue growth, 48 h;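 active means growth inhibition above about 58% in most replicates, limit read from the data, passing the limit was not always enough; inconclusive means exactly half the replicates above a set limit; inactive means most replicates below a set limit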;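 further: all wells also contain fluconazole at 8 µg/ml as a sub-toxic cotreatment; 0% = median of DMSO wells and 100% = median of geldanamycin control wells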
T cruzi inh – T. cruzi replication inhibition; T. cruzi beta-gal in NIH3T3, luminescence, 90 h; inhibition, % (concentration not given with the values); 300,000 tested, 1.4% active; AID 1885;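 active means mean inhibition across valid replicates above about 55%, limit read from the data; inconclusive means mean below that limit but half or more replicates reach it; inactive means mean below it, under half of replicates reach it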;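 further: signal also drops with host cell toxicity which is not excluded here; 0% = plate median of DMSO wells and 100% = zero luminescence signal; higher percent means less beta-gal luminescence so fewer parasites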
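Material: NIH/3T3 host cells with β-galactosidase reporter T. cruzi; Input: 5,000 host fibroblasts per well; Medium: DMEM, 2% fetal bovine serum; Compound: 50 nL DMSO compound solution per well; Schedule: 3 h host attachment, then at least 90 h co-culture; Detection: luminescent β-galactosidase signal after 60 min lysis.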
Beta cell apopt – beta cell apoptosis inhibition. INS-1E cytokine-induced death, ATP luminescence, 48 h; percent of positive-control rescue, neutral wells zero. protection from apoptosis, % (test concentration not listed). 300,000 tested, 0.8% active;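 active means Every replicate reaches about 75%, or at least half do and their mean reaches it too, limit read from the data; inconclusive means At least half of replicates reach the limit but their mean does not; inactive means Under half of replicates reach the limit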;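 further: 0% = cytokine-treated negative control wells and 100% = positive control rescue; higher means more ATP so stronger rescue from cytokine killing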
* hit, by the source's call; ? = inconclusive; . = not tested or not shown.

SMILES	H9c2 TAG inh	A1 inh	CSC inhib	Calb FLC	T cruzi inh	Beta cell apopt
c1ccc(-c2ccccc2OCCCN2CCCCCC2)cc1	.	1	43	90*	28	8
Cc1c(O)cc2n(c1=O)-c1ccc(Cl)cc1C2(C)C	18	2	.	109*	6	0
Cc1ccc(/C=N/NC(=O)c2ccc3c(c2)OCCO3)s1	9	-5	92*	0	-13	8
C=C(C)Cn1c2ccc(NC(=S)NCc3ccccc3F)cc2c(=O)n1C	0	.	.	.	.	.
CC1CN(c2ncc(/C=N/NC(=O)c3ccccc3O)s2)CC(C)O1 (stereo unspecified)	14	0	-2	-5	-3	-2
N#C/C(=C/c1cn(-c2ccccc2)nc1-c1cccc(OCc2ccc(F)cc2)c1)C(=O)NCCCn1ccnc1	.	0	99*	2	63*	-1
COc1ccc(CCNC(=O)c2ccc(NC(=O)CC3SC(N4CCCCC4)=NC3=O)cc2)cc1 (stereo unspecified)	-1	.	.	.	.	.
Cc1ccc(C(=O)/C=C/N(C)C)o1	-3	0	-6	2	-14	.
CC(C)c1ccc(Nc2ccc(C(=O)O)cc2[N+](=O)[O-])cc1	.	0	-6	-3	-6	-5
COC(=O)/C(=C\c1cc(OC)c(OC)c(OC)c1)c1nc2ccccc2[nH]1	-3	1	12	-3	5	-6
Cc1nn(-c2ccccc2)c(C)c1-c1cc(C(=O)N/N=C/c2ccc(O)cc2)[nH]n1	2	0	75*	-4	-4	24
Cc1cc(Br)c(OCc2ccc(C(=O)N/N=C/c3ccc[nH]3)cc2)c(Br)c1	23	3	98*	.	.	117*
COc1ccc2nc(SCC(=O)NC3(C#N)CCCCC3)[nH]c2c1	4	1	-3	-4	-9	-1
O=C(N/N=C/c1cc([N+](=O)[O-])ccc1O)c1cccc2cc[nH]c12	61*	-3	88*	-4	57*	100*
COc1ccc(NS(=O)(=O)c2ccc(N3CCOCC3)c(NC(=O)c3ccc(F)cc3)c2)cc1	.	0	23	13	-33	8
CCN1C(N(C)CCc2cccs2)=N[C@@H](c2ccccc2)C(C(=O)OC)=C1C	-10	1	-7	-6	13	6
Cc1cc(C)c(C2=Nn3c(C)nnc3SC2C)cc1C (stereo unspecified)	.	1	.	8	-15	9
O=c1c2ccccc2nc(-c2ccccc2Cl)n1O	.	-2	-9	18	0	-2
CC(C)C(=O)Nc1ccc(Oc2ccc3c(c2)C(=O)NC3=O)cc1	.	0	-4	7	-5	-9
CCN(C(=O)CCN1C(=O)c2ccccc2S1(=O)=O)c1ccccc1	9	5.7*	2	4	-9	-7
O=C(Nc1ncc(Cc2cccc([N+](=O)[O-])c2)s1)c1ccco1	-5	0	97*	-4	11	1
Cc1cc(C)c(-c2csc(NC(=O)c3cc([N+](=O)[O-])ccc3N3CCOCC3)n2)c(C)c1	-1	0	-4	18	66*	7
COc1ccc(/C=N/Nc2ccc(C(=O)O)cc2)c(OC)c1OC	.	-3	6	-5	-6	3
Cc1cccc(-n2nnnc2SCC(=O)c2cc(C)n(CC3CCCO3)c2C)c1 (stereo unspecified)	11	0	.	18	14	-5
O=C(NC1CCCC1)C(c1ccncc1)N(Cc1ccccc1)C(=O)c1ccc(-c2ccccc2)[nH]1 (stereo unspecified)	.	-1	15	3	61*	.
SMILES	H9c2 TAG inh	A1 inh	CSC inhib	Calb FLC	T cruzi inh	Beta cell apopt
Cc1ccc(Sc2ccc(CO)cc2[N+](=O)[O-])cc1	27	-1	43	14	-4	12
CSc1ccc(Cl)c(C(=O)N(C)CC(=O)Nc2ccc(N3CCOCC3)cc2)c1	3	0	0	0	4	3
N#C/C(N=Nc1ccccc1O)=N\Nc1ccccc1O	16	0	9	0	29	115*
C=CCn1c(CNc2ccccc2)nnc1SCC(=O)N/N=C/c1ccc(O)cc1O	-23	1	86*	-1	15	0
CC1(C)Cc2ccccc2C(CSc2ccccc2C(=O)O)=N1	.	0	76*	-29	20	-3
Cc1cc(C)c2nc(NNC(=O)c3ccc(S(=O)(=O)N4CCCC(C)C4)cc3)sc2c1 (stereo unspecified)	-5	0	119*	12	61*	107*
C[C@@H]1CN([C@H](C)CO)C(=O)CCCn2nncc2CO[C@H]1CN(C)C(=O)NC1CCCCC1	11	.	.	.	.	.
COc1cc2c(cc1OC)C(CSc1ccccc1C(=O)O)=NC(C)(C)C2	1	1	-12	12	-8	1
O=C(CC(C(=O)N1CCc2ccccc21)n1ccnc1)N1CCc2ccccc2C1 (stereo unspecified)	.	0	6	-8	72*	-1
Oc1ccc(N=Nc2nc(-c3ccccc3)c(-c3ccccc3)[nH]2)cc1	.	0	189*	11	22	16
O=C(Nc1nc2ccccc2s1)Nc1ccc([N+](=O)[O-])cc1Cl	.	0	10	1	-4	9
O=C1CC(=O)N(CCNc2ncc(C(F)(F)F)cc2Cl)C(=O)N1	1	1	-24	-3	-6	.
CC(=O)N1c2ccc(S(=O)(=O)NCC3CCC(C(=O)Nc4cccc(C)n4)CC3)cc2CC1C (stereo unspecified)	.	0	-10	2	5	17
Cc1cccc2cc(CN(Cc3ccco3)C(=O)Nc3cccc(C#N)c3)c(Cl)nc12	.	1	26	6	60*	11
Cn1c(SCC(=O)NCC2CCCO2)ncc(C(=O)Nc2ccc(Cl)cc2)c1=O (stereo unspecified)	4	-8	26	-1	-15	-5
O=C(COc1ccc(Cl)cc1Cl)N/N=C/C1CC=CCC1 (stereo unspecified)	-19	0	10	-16	-4	-1
CN(C)CCn1c(=O)n(-c2ccc(F)cc2)c(=O)c2c3c(sc21)CCCCC3	0	0	-13	3	16	-4
O=C(COC(=O)c1nc(Cl)ccc1Cl)NC1CCCCC1	-8	0	-8	.	.	0
CN(C)CCN(C(=O)c1ccc(S(=O)(=O)N2CCc3ccccc32)cc1)c1nc2ccc(F)cc2s1	15	0	3	2	63*	8
Cn1cc(C(c2ccccn2)c2cn(C)c3ccccc23)c2ccccc21	-21	-1	-8	94*	31	-3
CC(C)(C)c1ccc(C(=O)c2c[nH]c(C(=O)NCc3cccnc3)c2)cc1	33	-1	-1	-13	5	1
C=CCSc1nnc(NC(=O)C2CC(=O)N(c3ccc4c(c3)OCCO4)C2)s1 (stereo unspecified)	-12	0	-24	.	.	-4
COc1cc(OC)cc(-c2nnc(Nc3nc4c(F)cccc4s3)o2)c1	.	0	-4	115*	-23	18
CN1CCc2nc(SCC(=O)Nc3cccc(F)c3)c(C#N)c(-c3cccs3)c2C1	.	-1	3	-5	55*	-14
Cc1cc2oc(=O)cc(CN3CCOCC3)c2c(C)c1Cl	.	0	-9	-2	-13	-2
O=C(NCc1cn(-c2ccccc2)nc1-c1ccccc1)c1cccc([N+](=O)[O-])c1	.	1	14	4	?	7
CN1CCN(c2nc(N3CCN(c4ccccc4)CC3)ncc2F)CC1	.	-1	-10	-2	57*	-1

High-throughput results as filed in PubChem BioAssay.
